Results from ChEMBL document CHEMBL2021918, “Discovery of S-444823, a potent CB1/CB2 dual agonist as an antipruritic agent” (Bioorg Med Chem Lett, 2012).
Active and inactive are the calls of the source. The calls are words filed in the database; no cut-off is given here.

Experiments:
Cannabinoid receptor 1 [1] = biological target: T1, Cannabinoid receptor 1 (Homo sapiens, UniProt P21554); experiment: Displacement of [3H]CP55940 from human CB1 receptor membrane fractions
Outline: (§1)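 Membranes from confluent recombinant hCB1 or hCB2 cells: sonicated on ice in 20 mM Tris–HCl pH 7.4, 2 mM EDTA, 0.25 M sucrose with protease inhibitor; spun 3000 rpm 10 min, then supernatant 100,000 g 60 min at 4 °C; pellets stored at −80 °C. Radioligand [3H]-CP55940; its Kd per membrane set by Scatchard analysis.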

Cannabinoid receptor 1 [2] = biological target: T1, Cannabinoid receptor 1; experiment: Partial agonist activity at human CB1 receptor expressed in CHO cells assessed as inhibition of forskolin-induced cAMP levels after 20 mins; type: functional, cell-based
Cannabinoid receptor 2 [3] = biological target: T2, Cannabinoid receptor 2 (Homo sapiens, UniProt P34972); experiment: Agonist activity at human CB2 receptor expressed in CHO cells assessed as inhibition of forskolin-induced cAMP levels after 20 mins; type: functional, cell-based
Outline: (§2)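 hCB2-expressing CHO cells in 24-well plates, exposed to compounds 20 min at 37 °C in Hanks'/20 mM HEPES buffer with 0.1 mM IBMX, 0.2 mM Ro20-1724, 0.1% BSA; forskolin 4 µM then added for 45 min at 37 °C; cellular cAMP quantified by kit.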

Cannabinoid receptor 2 [4] = biological target: T2, Cannabinoid receptor 2; experiment: Displacement of [3H]CP55940 from human CB2 receptor membrane fractions; outline: as §1
Cannabinoid receptor 2 [5] = biological target: T2, Cannabinoid receptor 2; experiment: Partial agonist activity at human CB2 receptor expressed in CHO cells assessed as inhibition of forskolin-induced cAMP levels after 20 mins; type: functional, cell-based; outline: as §2
Cannabinoid receptor 1 [6] = biological target: T1, Cannabinoid receptor 1; experiment: Agonist activity at human CB1 receptor expressed in CHO cells assessed as inhibition of forskolin-induced cAMP levels after 20 mins; type: functional, cell-based
Mus musculus [7] = organism: Mus musculus; experiment: Antipruritic activity against Crj:CD-1 ICR mouse assessed as inhibition of Compound 48/80-induced scratching behaviour at 1 % compound painted on shaven back 15 mins before challenge measured for 30 mins relative to control; type: functional
Mus musculus [8] = experiment: Toxicity in mouse assessed as sedation at 0.1 to 1 mg/kg, iv measured at 15 mins post compound administration; type: organism-based; parameters: dose 0.1-1 mg/kg, route intravenous; conditions: in vivo, 0.25 h
Outline: (§3)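 ICR mice, n = 3 per dose, given compound iv in tail vein at 0.1 and 1.0 mg/kg, dissolved in MDAA and PEG solution. Behaviour observed 15 min post-dose and scored: 5 tonic convulsion, 4 catalepsy, 3 prone position/sedation, 2 crawling, 1 decreased locomotion, 0 normal.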

Mus musculus [9] = experiment: Toxicity in mouse assessed as catalepsy at 0.1 to 1 mg/kg, iv measured at 15 mins post compound administration; type: organism-based; parameters: dose 0.1-1 mg/kg, route intravenous; conditions: in vivo, 0.25 h; outline: as §3

T2 sequence (P34972 whole entry): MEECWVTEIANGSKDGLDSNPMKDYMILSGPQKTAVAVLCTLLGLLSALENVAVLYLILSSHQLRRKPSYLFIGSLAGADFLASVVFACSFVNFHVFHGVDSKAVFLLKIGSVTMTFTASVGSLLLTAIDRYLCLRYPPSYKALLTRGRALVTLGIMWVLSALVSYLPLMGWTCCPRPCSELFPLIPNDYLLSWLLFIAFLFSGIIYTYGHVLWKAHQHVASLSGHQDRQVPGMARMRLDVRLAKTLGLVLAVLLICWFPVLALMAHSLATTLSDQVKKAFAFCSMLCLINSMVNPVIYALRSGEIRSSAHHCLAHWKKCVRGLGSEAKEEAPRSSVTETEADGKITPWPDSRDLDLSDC
T1 sequence (P21554 whole entry): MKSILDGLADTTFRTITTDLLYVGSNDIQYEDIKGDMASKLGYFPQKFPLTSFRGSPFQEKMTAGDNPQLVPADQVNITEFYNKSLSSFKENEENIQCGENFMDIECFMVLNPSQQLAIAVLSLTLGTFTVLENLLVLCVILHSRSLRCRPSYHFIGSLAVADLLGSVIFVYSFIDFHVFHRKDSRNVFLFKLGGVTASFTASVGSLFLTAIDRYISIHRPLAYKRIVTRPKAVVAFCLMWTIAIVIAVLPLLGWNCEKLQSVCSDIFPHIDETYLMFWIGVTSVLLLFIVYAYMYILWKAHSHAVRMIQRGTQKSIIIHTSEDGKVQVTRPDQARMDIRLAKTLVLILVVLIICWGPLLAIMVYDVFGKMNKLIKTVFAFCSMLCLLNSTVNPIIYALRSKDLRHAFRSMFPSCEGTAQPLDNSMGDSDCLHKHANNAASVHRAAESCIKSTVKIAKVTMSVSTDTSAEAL

SMILES	Ki (Cannabinoid receptor 1 [1])	Activity (Cannabinoid receptor 1 [2])	IC50 (Cannabinoid receptor 2 [3])	Ki (Cannabinoid receptor 2 [4])	Activity (Cannabinoid receptor 2 [5])	IC50 (Cannabinoid receptor 1 [6])	inhibition (INH) (Mus musculus [7])	Activity (Mus musculus [8])	Activity (Mus musculus [9])
O=C(O)Cc1cnc(NC(=O)c2cc3c(n(CC4CCCCC4)c2=O)CCCCCC3)s1	235 nM	Active	3.5 nM	4.6 nM	Active	23 nM			
O=C(O)c1ccc(NC(=O)c2cc3c(n(CC4CCCCC4)c2=O)CCCCCC3)cc1	370 nM		38 nM	107 nM		291 nM			
O=C(O)Cc1cccc(NC(=O)c2cc3c(n(CC4CCCCC4)c2=O)CCCCCC3)c1	2880 nM		180 nM	120 nM		997 nM			
O=C(N[C@H](C(=O)O)C1CCCCC1)c1cc2c(n(CC3CCCCC3)c1=O)CCCCCC2	3060 nM		51 nM	111 nM		> 2000 nM			
O=C(N[C@H](C(=O)O)c1ccccc1)c1cc2c(n(CC3CCCCC3)c1=O)CCCCCC2		Active		1.2 nM	Active	> 2000 nM			
O=C(O)Cc1ccc(NC(=O)c2cc3c(n(CC4CCCCC4)c2=O)CCCCCC3)cc1	3990 nM		96 nM	74 nM		> 2000 nM			
O=C(O)c1cnc(NC(=O)c2cc3c(n(CC4CCCCC4)c2=O)CCCCCC3)s1	> 5000 nM		800 nM	885 nM		> 2000 nM			
O=C(O)Cc1csc(NC(=O)c2cc3c(n(CC4CCCCC4)c2=O)CCCCCC3)n1							109%	Non-toxic	Non-toxic
CC(C)(NC(=O)c1cc2c(n(CC3CCCCC3)c1=O)CCCCCC2)C(=O)O	1350 nM			349 nM					
O=C(O)c1cccc(NC(=O)c2cc3c(n(CC4CCCCC4)c2=O)CCCCCC3)c1	1560 nM		268 nM	614 nM		611 nM			
O=C(O)CCc1csc(NC(=O)c2cc3c(n(CC4CCCCC4)c2=O)CCCCCC3)n1								Non-toxic	Non-toxic
O=C(O)Cc1ccccc1NC(=O)c1cc2c(n(CC3CCCCC3)c1=O)CCCCCC2	548 nM			46 nM					
CC(C)[C@H](NC(=O)c1cc2c(n(CC3CCCCC3)c1=O)CCCCCC2)C(=O)O	1880 nM			116 nM					
O=C(O)c1csc(NC(=O)c2cc3c(n(CC4CCCCC4)c2=O)CCCCCC3)n1	> 5000 nM			> 5000 nM		> 2000 nM			
O=C(O)c1ccc(CNC(=O)c2cc3c(n(CC4CCCCC4)c2=O)CCCCCC3)cc1				923 nM					
O=C(O)c1ccccc1NC(=O)c1cc2c(n(CC3CCCCC3)c1=O)CCCCCC2	2530 nM		167 nM	181 nM		657 nM			
O=C(N[C@@H](Cc1ccccc1)C(=O)O)c1cc2c(n(CC3CCCCC3)c1=O)CCCCCC2	738 nM		126 nM	33 nM		297 nM			
O=C(N[C@@H](C(=O)O)c1ccccc1)c1cc2c(n(CC3CCCCC3)c1=O)CCCCCC2	69 nM	Active	4.4 nM	3 nM	Active	> 2000 nM			
